Test results: ChEMBL document CHEMBL6083194, “Discovery and evaluation of 3-(2-isocyanobenzyl)-1H-indole derivatives as potential quorum sensing inhibitors for the control of Pseudomonas aeruginosa infections in vitro” (RSC Med Chem, 2024)
In brackets after ≈: the same amount, converted by molar mass. Activity calls are given as the source filed them. The calls are words filed in the database; no cut-off is given here.

How the values were obtained:
[1] = tested on: Pseudomonas aeruginosa; experiment: Inhibition of biofilm formation in Pseudomonas aeruginosa PAO1 incubated for 24 hrs crystal violet staining based SEM assay; format: functional, organism-based
[2] = tested on: Pseudomonas aeruginosa; experiment: Inhibition of pyocyanin production in Pseudomonas aeruginosa PAO1 at 1/2 time MIC incubated for 18 hrs; format: functional
Method in brief: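 Overnight PAO1 in LB diluted to OD600 = 0.05, subcultured 5–7 h to mid-log, rediluted to OD600 = 0.05. 5 mL with compound grown 18 h at 37 °C, 200 rpm. Supernatant extracted with 3 mL chloroform, back-extracted into 0.2 M HCl, absorbance at 520 nm.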

[3] = tested on: Pseudomonas aeruginosa; experiment: Inhibition of biofilm formation in Pseudomonas aeruginosa PAO1 at 25 ug/ml incubated for 24 hrs crystal violet staining based assay; format: functional
Method in brief: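 PAO1 grown statically for 24 h in LB ± compound in 24-well plates. Planktonic cells removed; attached cells stained with 0.05% crystal violet, rinsed, dissolved in 95% ethanol, read at OD570. DMSO negative, resveratrol positive control; SD from three independent experiments.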

[4] = tested on: Pseudomonas aeruginosa; experiment: Induction of biofilm eradication in Pseudomonas aeruginosa PAO1 at 25 ug/ml by crystal violet staining based assay; format: functional; details: dose 25 µg/ml
Method in brief: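 PAO1 biofilms grown overnight at 37 °C in LB in 24-well plates, washed with PBS, then fresh LB with compound added and grown overnight again. Washed, methanol-fixed, crystal violet stained, ethanol solubilised, read at OD570. DMSO negative, resveratrol positive control.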

[5] = tested on: Pseudomonas aeruginosa; experiment: Anti-virulence effect in Pseudomonas aeruginosa PAO1 assessed as decrease in protease level at 25 ug/ml; format: functional; design: scale not given: the % may be the effect or the level left; details: dose 25 µg/ml
Method in brief: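 Overnight PAO1 culture diluted 1:100 into LB with compound (6.25–25 μg mL−1), grown at 37 °C and 180 rpm; DMSO and RSV (25 μg mL−1) as controls. Culture supernatant mixed with 2% azocasein in 1 M Tris–HCl pH 8.0 for 15 min at 37 °C. Reaction stopped with 10% TCA, centrifuged, NaOH added, read at OD440.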

[6] = tested on: Pseudomonas aeruginosa; experiment: Anti-virulence effect in Pseudomonas aeruginosa PAO1 assessed as inhibition of pyocyanin production at 25 ug/ml; format: functional; design: scale not given: the % may be the effect or the level left; details: dose 25 µg/ml
Method in brief: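 Overnight PAO1 culture in LB at 37 °C, diluted to OD600 0.05 and subcultured 5–7 h to mid-log phase, then re-diluted to OD600 0.05. Grown 18 h at 37 °C and 200 rpm with compound (6.25, 12.5, 25 μg mL−1) or DMSO. Supernatant extracted into chloroform, back-extracted into 0.2 M HCl, read at 520 nm.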

[7] = tested on: Pseudomonas aeruginosa; experiment: Anti-virulence effect in Pseudomonas aeruginosa PAO1 assessed as inhibition of rhamnolipid production at 25 ug/ml; format: functional; design: scale not given: the % may be the effect or the level left; details: dose 25 µg/ml
Method in brief: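 PAO1 culture supernatant from growth with compound (6.25–25 μg mL−1) at 37 °C and 180 rpm, or with DMSO or RSV (25 μg mL−1) as controls. Orcinol assay: 100 μL sample plus 0.19% orcinol in 53% H2SO4, heated 30 min at 80 °C, cooled, read at 421 nm. At least three experiments in triplicate.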

[8] = tested on: Pseudomonas aeruginosa; experiment: Anti-virulence effect in Pseudomonas aeruginosa PAO1 assessed as inhibition of EPS production at 25 ug/ml; format: functional; design: scale not given: the % may be the effect or the level left; details: dose 25 µg/ml
Method in brief: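 PAO1 grown with compound (6.25–25 μg mL−1) in 24-well plates for 24 h at 37 °C and 180 rpm; DMSO and RSV (25 μg mL−1) as controls. Biofilms washed with water, then treated with 0.9% NaCl, 5% phenol and 0.2% hydrazine sulfate. Held 1 h in the dark, read at OD490. Three independent experiments.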

[9] = Inhibition of quorum sensing system in Pseudomonas aeruginosa PAO1
Method in brief: (§1)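 Plate screen. CV026 grown overnight in LB with 50 μg ml−1 kanamycin; 15 μl seeded into 15 ml LB agar (1.0% agarose) containing 20 μM C4-HSL. PAO1 plates run in parallel. Test colonies inoculated by toothpick, incubated overnight at 37 °C. Ring of colourless viable cells around the colony scored as inhibition.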

[10] = Inhibition of quorum sensing system in Chromobacterium violaceum CV026; method in brief: as §1
[11] = tested on: Pseudomonas aeruginosa; experiment: Inhibition of biofilm formation in Pseudomonas aeruginosa PAO1 at 1/2 times MIC incubated for 24 hrs crystal violet staining based SEM assay; format: functional
[12] = tested on: Pseudomonas aeruginosa; experiment: Inhibition of rhamnolipid production in Pseudomonas aeruginosa PAO1 at 1/2 to 1/4 times MIC by orcinol method; format: functional, organism-based
Method in brief: (§2)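 Overnight PAO1 diluted 1:100 into LB with compound, 37 °C, 180 rpm; DMSO control. Supernatant (100 μL) mixed with 900 μL 0.19% orcinol in 53% H2SO4, heated 30 min at 80 °C, cooled, read at 421 nm.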

[13] = tested on: Pseudomonas aeruginosa; experiment: Inhibition of rhamnolipid production in Pseudomonas aeruginosa PAO1 at 1/2 times MIC by orcinol method; format: functional; method in brief: as §2
[14] = tested on: Pseudomonas aeruginosa; experiment: Inhibition of rhamnolipid production in Pseudomonas aeruginosa PAO1 at 1/4 times MIC by orcinol method; format: functional; method in brief: as §2
[15] = tested on: Pseudomonas aeruginosa; experiment: Antibacterial activity against Pseudomonas aeruginosa PAO1 by serial dilution method; format: functional
Method in brief: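 PAO1 in LB, 37 °C. MIC by CLSI 2-fold serial dilution in Mueller–Hinton broth, inoculum 1–5 × 10^5 CFU mL−1, DMSO stocks. Growth curves: overnight culture diluted to OD600 = 0.05, subcultured to mid-log, rediluted to OD600 = 0.05, 3 mL with compound; OD620 read at 1, 3, 5, 7, 9, 11 and 24 h at 37 °C; DMSO negative control.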

Row | inhibition [9] | inhibition [10] | MIC [15] [µg/mL] | Structure (SMILES) | inhibition [1] | inhibition (INH) [2] [%] | inhibition at 25 µg/mL [3] [%] | Activity [4] [%] | Activity [5] [%] | Activity [6] [%] | Activity [7] [%] | Activity [8] [%] | inhibition (INH) [11] [%] | inhibition [2] | inhibition [12] | inhibition (INH) [13] [%] | inhibition (INH) [14] [%]
1 | – | – | – | Oc1ccc(/C=C/c2cc(O)cc(O)c2)cc1 [RESVERATROL] | Dose-dependent-effect | 38 | 55 | 47 | 26 | 26 | 12 | 22 | – | – | – | – | –
2 | Active; Strong Inhibition Observed | Active; Showed Higher Activity | 6 (≈ 22.9 µM) | COc1ccc2[nH]cc(Cc3ccccc3C#N)c2c1 | Dose-dependent-effect | – | – | – | – | – | – | – | 7 | Active; Showed Higher Activity Than Positive Control Rsv | Active | 44 | 30
